Measurements from ChEMBL document CHEMBL1134906, “Arylpiperazine substituted heterocycles as selective alpha(1a) adrenergic antagonists” (Bioorg Med Chem Lett, 2002).

Columns and labels:
[1] = molecular target: T1, Alpha-1A adrenergic receptor (Homo sapiens, UniProt P35348); experiment: Displacement of [125I]HEAT from human Alpha-1A adrenergic receptor
T1 sequence (P35348 whole entry): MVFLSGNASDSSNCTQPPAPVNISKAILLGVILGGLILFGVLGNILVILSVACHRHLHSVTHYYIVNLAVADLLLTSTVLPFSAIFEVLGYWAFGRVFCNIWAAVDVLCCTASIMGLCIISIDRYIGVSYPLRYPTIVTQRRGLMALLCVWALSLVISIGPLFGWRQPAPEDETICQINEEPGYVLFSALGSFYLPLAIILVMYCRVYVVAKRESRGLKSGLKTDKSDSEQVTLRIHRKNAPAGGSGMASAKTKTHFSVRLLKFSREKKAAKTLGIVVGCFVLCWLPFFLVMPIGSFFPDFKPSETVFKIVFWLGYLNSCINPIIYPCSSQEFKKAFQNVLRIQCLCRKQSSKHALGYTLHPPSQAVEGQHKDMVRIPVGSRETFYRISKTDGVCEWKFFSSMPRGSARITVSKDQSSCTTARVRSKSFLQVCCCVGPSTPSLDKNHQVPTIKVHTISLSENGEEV
How it was run: (§1)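 Radioligand competition binding against 125I-HEAT ((±)-β-([125I]-3-iodo-4-hydroxyphenyl)ethylaminomethyl-tetralone), with COS cells as the receptor source. Ki values are derived from displacement and reported as means of three experiments.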

[2] = molecular target: Adrenergic receptors; alpha-1 A & B (Homo sapiens) (UniProt P35348+P35368); experiment: Relative binding affinity for alpha-1b and alpha-1a adrenergic receptors; type: protein assay
[3] = molecular target: T2, Alpha-1D adrenergic receptor (Homo sapiens, UniProt P25100); experiment: Displacement of [125I]HEAT from human Alpha-1D adrenergic receptor; how it was run: as §1
T2 sequence (P25100 whole entry): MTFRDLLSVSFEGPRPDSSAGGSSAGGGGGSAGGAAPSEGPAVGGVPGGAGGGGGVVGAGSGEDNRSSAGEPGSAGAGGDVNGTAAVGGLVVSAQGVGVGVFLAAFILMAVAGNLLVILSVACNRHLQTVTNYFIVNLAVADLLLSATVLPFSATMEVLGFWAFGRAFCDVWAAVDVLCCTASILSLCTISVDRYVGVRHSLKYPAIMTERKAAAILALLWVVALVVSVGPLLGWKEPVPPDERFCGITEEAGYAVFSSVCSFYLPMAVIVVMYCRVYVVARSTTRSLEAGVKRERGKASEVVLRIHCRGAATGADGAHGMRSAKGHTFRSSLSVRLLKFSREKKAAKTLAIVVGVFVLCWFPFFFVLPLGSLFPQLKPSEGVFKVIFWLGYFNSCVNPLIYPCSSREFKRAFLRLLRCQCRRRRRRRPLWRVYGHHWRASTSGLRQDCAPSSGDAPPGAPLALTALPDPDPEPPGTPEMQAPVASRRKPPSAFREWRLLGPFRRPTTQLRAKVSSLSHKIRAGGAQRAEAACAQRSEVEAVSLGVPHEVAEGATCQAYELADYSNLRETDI

[4] = molecular target: Alpha adrenergic receptor (1a and 1d) (Homo sapiens) (UniProt P35348+P25100); experiment: Relative binding affinity for alpha-1d and Alpha-1A adrenergic receptors; type: protein assay
[5] = molecular target: T3, Alpha-1B adrenergic receptor (Homo sapiens, UniProt P35368); experiment: Displacement of [125I]-HEAT from human Alpha-1B adrenergic receptor; how it was run: as §1
T3 sequence (P35368 whole entry): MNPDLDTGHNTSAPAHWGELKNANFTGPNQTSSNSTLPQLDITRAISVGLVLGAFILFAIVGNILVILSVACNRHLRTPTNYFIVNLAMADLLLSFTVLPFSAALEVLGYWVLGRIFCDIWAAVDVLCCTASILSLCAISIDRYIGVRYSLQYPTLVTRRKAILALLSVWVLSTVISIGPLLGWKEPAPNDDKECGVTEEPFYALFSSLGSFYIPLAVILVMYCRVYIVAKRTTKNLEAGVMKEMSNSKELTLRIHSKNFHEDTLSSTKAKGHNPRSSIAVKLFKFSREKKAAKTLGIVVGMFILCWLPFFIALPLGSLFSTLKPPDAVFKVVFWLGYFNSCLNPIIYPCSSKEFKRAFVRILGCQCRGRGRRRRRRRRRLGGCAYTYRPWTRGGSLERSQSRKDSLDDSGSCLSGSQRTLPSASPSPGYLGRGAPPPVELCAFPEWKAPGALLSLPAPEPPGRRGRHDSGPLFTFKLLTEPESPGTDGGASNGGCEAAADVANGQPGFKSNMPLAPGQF

SMILES: OCc1cc(CN2CCN(c3ccccc3Oc3ccccc3)CC2)on1
- Ki [1]: 1500 nM
- Ki ratio [2]: 2.5
- Ki [3]: 3060 nM
- Ki ratio [4]: 2
- Ki [5]: 3720 nM

SMILES: O=C1CCCN1Cc1cc(CN2CCN(c3ccccc3Oc3ccccc3)CC2)on1
- Ki [1]: 28 nM
- Ki ratio [2]: > 170
- Ki [3]: 34.5 nM
- Ki ratio [4]: 1.2
- Ki [5]: > 5000 nM

SMILES: O=C1CCCCN1Cc1cc(CN2CCN(c3ccccc3Oc3ccccc3)CC2)on1
- Ki [1]: 15 nM
- Ki ratio [2]: 147
- Ki [3]: 170 nM
- Ki ratio [4]: 11.3
- Ki [5]: 2200 nM

SMILES: CC(C)Oc1ccccc1N1CCN(Cc2nc(CN3CCCC3=O)co2)CC1
- Ki [1]: 1300 nM
- Ki ratio [2]: > 3.8
- Ki [3]: > 5000 nM
- Ki ratio [4]: > 3.8
- Ki [5]: > 5000 nM

SMILES: CC(C)Oc1ccccc1N1CCN(Cc2cc(CN3CCCC3=O)no2)CC1
- Ki [1]: 1.1 nM
- Ki ratio [2]: 2720
- Ki [3]: 65.5 nM
- Ki ratio [4]: 60
- Ki [5]: 2990 nM

SMILES: CC(C)Oc1ccccc1N1CCN(Cc2nc(CN3CCCCC3=O)co2)CC1
- Ki [1]: 2320 nM
- Ki ratio [2]: > 2.2
- Ki [3]: > 5000 nM
- Ki ratio [4]: > 2.2
- Ki [5]: > 5000 nM

SMILES: CC(C)Oc1ccccc1N1CCN(Cc2nc(CN3C(=O)c4ccccc4C3=O)co2)CC1
- Ki [1]: 297 nM
- Ki ratio [2]: > 16.8
- Ki [3]: 1110 nM
- Ki ratio [4]: 3.7
- Ki [5]: > 5000 nM

SMILES: CC(C)Oc1ccccc1N1CCN(Cc2nc(CN3CCCCC3=O)cs2)CC1
- Ki [1]: 1.2 nM
- Ki ratio [2]: 1450
- Ki [3]: 39.5 nM
- Ki ratio [4]: 33
- Ki [5]: 1740 nM

SMILES: CC(C)Oc1ccccc1N1CCN(Cc2nc(CN3C(=O)CC4(CCCC4)CC3=O)co2)CC1
- Ki [1]: 82 nM
- Ki ratio [2]: > 61
- Ki [3]: 4140 nM
- Ki ratio [4]: 50
- Ki [5]: > 5000 nM

SMILES: CC(C)Oc1ccccc1N1CCN(Cc2nc(CN3CCCC3=O)cs2)CC1
- Ki [1]: 0.9 nM
- Ki ratio [2]: 4520
- Ki [3]: 105 nM
- Ki ratio [4]: 112
- Ki [5]: 4250 nM

SMILES: O=C1CCCCCN1Cc1cc(CN2CCN(c3ccccc3Oc3ccccc3)CC2)on1
- Ki [1]: 86 nM
- Ki ratio [2]: > 58
- Ki [3]: 285 nM
- Ki ratio [4]: 3.3
- Ki [5]: > 5000 nM

SMILES: CC(C)Oc1ccccc1N1CCN(Cc2cc(CN3CCCCC3=O)no2)CC1
- Ki [1]: 8.4 nM
- Ki ratio [2]: > 595
- Ki [3]: 1440 nM
- Ki ratio [4]: 174
- Ki [5]: > 5000 nM

SMILES: CC(C)Oc1ccccc1N1CCN(Cc2nc(CN3CCCCCC3=O)co2)CC1
- Ki [1]: 3470 nM
- Ki ratio [2]: > 1.4
- Ki [3]: > 5000 nM
- Ki ratio [4]: > 1.4
- Ki [5]: > 5000 nM
